The values that follow come from ChEMBL document CHEMBL1126035, “Selective beta 3-adrenergic agonists of brown adipose tissue and thermogenesis. 1. [4-[2-[(2-Hydroxy-3-phenoxypropyl)amino]ethoxy]phenoxy]acetates” (1992).

Assay [1] concerns the target Beta-3 adrenergic receptor (Rattus norvegicus) (UniProt P26255). The assay is described as follows: Inhibition of beta-3 adrenergic receptor GDP binding in rat brown adipose tissue on oral administration relative to isoprenaline. The assay is classed as tissue-based. In short, it runs like this: (§1)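 Rats cold-adapted at 4 °C for 4 days, then kept at 23 °C for 2 days; next day dosed sc or po in 0.45% aqueous NaCl/0.25% w/v Polysorbate 80, 0.1–10 mg kg-1, n=6 per group. Interscapular BAT taken 1 h later, mitochondria by differential centrifugation, GDP binding measured. Expressed relative to isoprenaline sulfate 1 mg kg-1; ED50 by linear regression.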

The nature of assay [2]: Ratio of the dose (D500,peroral administration) elevating the rat heart rate to 500 bpm to the GDP ED50. The assay is classed as functional. In short, it runs like this:
(§2)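 Rats held at 29 °C for 2 weeks, groups of six dosed (sc or po) at the BAT GDP ED50, then at rising multiples of it. Heart rate read 15–30 min after dosing until ≥500 bpm, giving D500; vehicle control group of six. Index = D500 divided by GDP-binding ED50 from cold-adapted rats.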

Assay [3] concerns the target Beta-3 adrenergic receptor (Rattus norvegicus) (UniProt P26255). Put plainly: Dose necessary to produce 50% of the isoprenaline effect to inhibit GDP binding to beta-3 adrenergic receptor in brown adipose tissue(BAT mitochondria) of rats after subcutaneous administration; not active. In short, it runs like this: as §1
Assay [4] in a line: Ratio of the dose (D500,subcutaneous administration) elevating the rat heart rate to 500 bpm to the GDP ED50. The assay is classed as functional. A digest of the protocol: as §2

The source made the active and inactive calls. The calls are words filed in the database; no cut-off is given here.

Chain of Beta-3 adrenergic receptor (Rattus norvegicus) (P26255 whole entry): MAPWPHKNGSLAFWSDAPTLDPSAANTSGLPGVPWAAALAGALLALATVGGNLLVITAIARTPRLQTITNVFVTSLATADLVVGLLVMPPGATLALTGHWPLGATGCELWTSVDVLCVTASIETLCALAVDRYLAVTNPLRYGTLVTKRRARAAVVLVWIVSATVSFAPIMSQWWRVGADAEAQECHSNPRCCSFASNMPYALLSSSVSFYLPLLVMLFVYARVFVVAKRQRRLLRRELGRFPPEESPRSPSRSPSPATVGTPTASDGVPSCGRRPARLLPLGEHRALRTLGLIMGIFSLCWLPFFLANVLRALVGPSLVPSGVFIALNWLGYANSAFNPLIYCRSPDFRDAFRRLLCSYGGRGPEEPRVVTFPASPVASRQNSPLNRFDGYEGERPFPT

`Cl.O=C(O)COc1ccc(OCCNC[C@H](O)COc2ccccc2)cc1` came in with an ED50 in assay [1] of 0.45 mg/kg. Further, the SI in assay [2] is above 22.

In assay [1], `CC(C)(C)OC(=O)COc1ccc(OCCNCC(O)COc2ccccc2)cc1` (centres undefined) showed an ED50 of 0.25 mg/kg. The SI in assay [2] is above 100.

For `COC(=O)COc1cccc(OCCNCC(O)COc2ccccc2F)c1.Cl` (centres undefined), in assay [2], the SI is above 10.

For `COC(=O)COc1ccc(OCC(C)NCC(O)COc2ccccc2)cc1.O` (centres undefined), the SI in assay [2] is above 10.

In the case of `CCOC(=O)COc1ccc(OCCNCC(O)COc2ccccc2)cc1` (centres undefined), the SI in assay [2] is above 100.

`COC(=O)COc1cccc(OCCNCC(O)COc2ccccc2)c1` (centres undefined) gave an ED50 in assay [1] of 5.28 mg/kg. The SI in assay [2] is above 10.

In the case of `COC(=O)COc1ccc(C(=O)NCCNCC(O)COc2ccccc2)cc1` (centres undefined), the ED50 entry in assay [3] is “inactive”.

In turn, `COC(=O)COc1ccc(OCCNCC(O)COc2ccccc2)cc1` (centres undefined) returned an ED50 in assay [1] of 0.12 mg/kg. Also, the SI in assay [2] is above 100.

Consider `CC(C)NC[C@H](O)COc1ccc(O)cc1` [PRENALTEROL], for which the SI in assay [4] is below 1.

The compound `COC(=O)COc1ccc(CCNCC(O)COc2ccccc2)cc1` (centres undefined) came in with a 50% effective dose (ED50) in assay [1] of 0.078 mg/kg. Further, in assay [2], the SI is above 100.

`O=C(O)COc1ccc(OCCNCC(O)COc2ccccc2)cc1` (centres undefined) yielded an ED50 in assay [1] of 3.5 mg/kg. For the same compound, the SI in assay [2] was above 62.

For `CC(C)OC(=O)COc1ccc(OCCNCC(O)COc2ccccc2)cc1` (centres undefined), the SI in assay [2] was above 10.

Compound `COC(=O)c1ccc(CC(C)NCC(O)c2ccccc2)cc1` (centres undefined) displayed an ED50 in assay [1] of 0.94 mg/kg. The SI in assay [2] is above 10.

In the case of `COC(=O)COc1ccc(CC(C)NCC(O)c2cccc(Cl)c2)cc1` (centres undefined), the 50% effect level in assay [1] (ED50) was put at a dose of 0.007 mg/kg. In addition, the SI in assay [2] was above 100.

As for `COC(=O)COc1ccc(OCCNCC(O)COc2ccccc2F)cc1.Cl` (centres undefined), the ED50 in assay [1] was determined as 0.54 mg/kg. Besides, the SI in assay [2] is above 100.

By ED50 is commonly meant the dose that gives a 50% effect, or the effect in half of the subjects.
